Measured values of several laboratories.
Each line is one published result; the experiments were not run side by side.
Target: Myosin light chain kinase 2, skeletal/cardiac muscle (MYLK2, Homo sapiens, UniProt Q9H1R3)

With `O=C1NC(=O)c2cc(Nc3ccc(F)cc3)c(Nc3ccc(F)cc3)cc21` the remaining signal was 98.7% (cell-free assay; 0.5 µM).
The inhibition of `COc1cc2ncnc(Nc3ccc(Oc4ccccc4)cc3C)c2cc1OC` is reported as -4% (enzyme activity; inhibitor; 1 µM).
`O=C(NCc1ncc(C(F)(F)F)cc1Cl)c1ccc2c(c1)C1(CCS(=O)(=O)CC1)[C@H](C1CC1)N2S(=O)(=O)c1ccc(F)cc1` gave a remaining binding of 100% (cell-free assay; competition with immobilised ligand; 1 µM).
`CC(C)(C)c1nc(-c2cccc(NS(=O)(=O)c3c(F)cccc3F)c2F)c(-c2ccnc(N)n2)s1` gave a remaining activity of 112% (enzyme activity; inhibitor; radiometric; 1 µM).
`COc1cc2c(N3CCN(C(=O)Nc4ccc(OC(C)C)cc4)CC3)ncnc2cc1OCCCN1CCCCC1` has a remaining signal of 101% (cell-free assay; 0.5 µM).
The remaining activity of `CC(C)(O)[C@H]1CC[C@H](Nc2ccc3ncc(-c4cccc(C(F)(F)F)c4)n3n2)CC1` is reported as 96.7% (enzyme activity; inhibitor; 1 µM).
`NS(=O)(=O)c1cc(NC(=O)C2(c3ccccc3Cl)CC2)ccc1Oc1cccc(Cl)c1` has a remaining binding of 73% (cell-free assay; competition with immobilised ligand; 1 µM).
For `Cc1sc(C(=O)NC2COC2)cc1-n1cc(NC(=O)Nc2c(F)cccc2Cl)cn1`, the remaining activity was 78.7% (enzyme activity; inhibitor; 10 µM).
`Cc1ccc(C(=O)Nc2ccc(CN3CCN(C)CC3)c(C(F)(F)F)c2)cc1C#Cc1cnc2cccnn12` gave a remaining activity of 100% (enzyme activity; inhibitor; 23.5 nM).
`COc1cccc(CNC(=O)c2nc3scc(COCc4ccc(C(=O)O)cc4)c3c(=O)[nH]2)c1` gave a remaining binding of 100% (cell-free assay; competition with immobilised ligand; 1 µM).
For `O=C(Nc1cnn(-c2csc(C(=O)NC3COC3)c2)c1)Nc1c(F)cccc1Cl`, the remaining activity was 83.5% (enzyme activity; inhibitor; 5 µM).
For `CNC(=O)c1cc(Oc2ccc(NC(=O)Nc3ccc(Cl)c(C(F)(F)F)c3)cc2)ccn1`, the inhibition was 16% (enzyme activity; inhibitor; 10 µM).
`CN([C@@H]1CCc2c(CC(=O)O)c3cc(S(C)(=O)=O)ccc3n2C1)S(=O)(=O)c1ccc(F)cc1` has a remaining binding of 100% (cell-free assay; competition with immobilised ligand; 1 µM).
`Clc1ccc(Nc2nnc(Cc3ccncc3)c3ccccc23)cc1` has a remaining signal of 103% (cell-free assay; 0.5 µM).
The remaining activity of `CCCOc1ccc(OC)c(F)c1C(=O)c1ccc(C(=O)N[C@@H]2CNC[C@H]2NC(=O)c2ccc3[nH]ncc3c2)cc1` is reported as 76% (enzyme activity; inhibitor; 10 µM).
The inhibition of `CCN(CC)CCNC(=O)c1c(C)[nH]c(/C=C2\C(=O)Nc3ccc(F)cc32)c1C` is reported as 37% (enzyme activity; inhibitor; 0.3 µM).
`CCS(=O)(=O)c1cc2cc(C[C@](O)(CC(C)(C)c3ccc(F)cc3C(N)=O)C(F)(F)F)[nH]c2cn1` has a remaining binding of 98% (cell-free assay; competition with immobilised ligand; 1 µM).
With `O=C1c2ccccc2-c2n[nH]c3cccc1c23` the activity vs control was 22.2% (enzyme activity; inhibitor; 0.5 µM).
For `Cc1cc(NC(=O)c2cccc3cc(-c4cccc5[nH]nc(N)c45)ccc23)ccc1F`, the activity vs control was 97% (enzyme activity; inhibitor; 0.1 µM).
